High-throughput results deposited in PubChem BioAssay by The Scripps Research Institute Molecular Screening Center.
CHO parental Ca – ATP-evoked calcium signal inhibitors, parental CHO, primary screen, counter-screen for OX1R antagonist project, cell-based, fluorescence, Fluo-8 calcium dye; parental CHO-K1, ATP-induced calcium, Fluo-8 fluorescence; inhibition, % at 5.6 µM; AID 463079, 2010; 0.63% of 330,000 active;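 active = inhibition above that plate's mean sample inhibition plus 3 SD, cut at about 26% in these data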;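 note: 0% = ATP-challenged DMSO wells and 100% = DMSO wells without ATP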
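Material – parental CHO cells · Reagent – ATP stimulus · Compound – single nominal dose of 5.6 µM per compound · Detection – Fluo-8 fluorescence · Read-out basis – percent inhibition of calcium signal · Controls – ATP-challenged DMSO wells low, unchallenged DMSO wells high · Repeats – no replicates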
OX1R antag-1 – antagonists of human orexin 1 receptor (OX1R); Orexin/Hypocretin receptor type 1 (Homo sapiens), O43613; OX1R-expressing cells, FRET antagonist read-out; inhibition, % at 6.6 µM; 1.8% of 330,000 active; in the data active = inhibition mostly above about 38%, no sharp cut-off; inactive = mostly below about 40%;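 note: 0% = agonist challenge alone and 100% = reference antagonist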
Target sequence (O43613 whole entry, looked up): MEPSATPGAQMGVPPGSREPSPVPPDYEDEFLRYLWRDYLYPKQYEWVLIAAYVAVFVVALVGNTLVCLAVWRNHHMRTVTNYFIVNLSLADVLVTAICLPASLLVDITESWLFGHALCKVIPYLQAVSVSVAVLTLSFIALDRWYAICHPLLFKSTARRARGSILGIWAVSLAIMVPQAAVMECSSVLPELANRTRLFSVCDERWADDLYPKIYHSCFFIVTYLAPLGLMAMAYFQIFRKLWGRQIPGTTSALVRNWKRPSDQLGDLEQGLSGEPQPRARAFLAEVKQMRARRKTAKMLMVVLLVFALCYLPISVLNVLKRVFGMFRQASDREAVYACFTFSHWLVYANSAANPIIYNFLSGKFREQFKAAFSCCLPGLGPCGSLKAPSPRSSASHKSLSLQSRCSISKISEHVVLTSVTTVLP
GalR3 antagonist – GalR3 antagonists in HEK293 cells, primary screen, cell-based, fluorescence readout | Galanin receptor type 3 (Homo sapiens), O60755 | HEK293 GalR3-CNG cAMP membrane potential fluorescence; galR3 body fused to GalR1 C-terminus | inhibition, % at 3 µM | 0.44% of 360,000 active | AID 651719, 2012;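 active = inhibition above the screen-wide average plus 3 SD, cut at about 13% in these data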;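 note: forskolin and galanin both at EC90 stimulate the cells; cAMP rise reported by CNG channel membrane potential dye signal; 0% = forskolin plus galanin with DMSO and 100% = forskolin alone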
OX1R antag-2 – OX1R (HCRTR1) antagonists, primary screen, fluorescence, CHO/OX1R cells, Fluo-8 calcium, orexin A. Fluo-8 calcium fluorescence. inhibition, % at 5 µM. 0.43% of 330,000 active. Orexin/Hypocretin receptor type 1 (Homo sapiens), O43613. AID 434989, 2010;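 active = inhibition above its plate's threshold, mean inhibition of all tested compounds on the plate plus 3 SD, cut at about 37% in these data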;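 note: 0% = orexin A challenge wells and 100% = SB-334867-A antagonist wells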
GPR7 antagonist – GPR7 receptor antagonists, primary screen, cell-based, fluorescence, single concentration; GPR7-expressing cells, fluorescence antagonist assay; Neuropeptides B/W receptor type 1 (Homo sapiens), P48145; AID 1861, 2009; 1.1% of 290,000 active; inhibition, % at 4.4 µM; in the data active = inhibition above about 16%, passing the limit was not always enough;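 note: cells stimulated with the agonist NPW; 0% = agonist with vehicle and 100% = vehicle without agonist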
* hit, by the source's call; nt = not tested or not shown. Most compounds without a hit are left out; they make up all but 3.1% or so of the library.

SMILES	CHO parental Ca	OX1R antag-1	GalR3 antagonist	OX1R antag-2	GPR7 antagonist
O=C(OCn1ncc(Cl)c(Cl)c1=O)c1ccc(F)cc1	32*	10	nt	27	-4
COC(=O)Cn1cc(C(=O)OC)c2ccccc21	-11	19	-2	-10	21*
CN(C(=O)c1cccc(NC(=O)Cc2cccc(NC(=O)C3CCN(C(=O)CCc4ccccc4)CC3)c2)c1)C1CC1	nt	nt	-2	nt	nt
Cc1ccccc1OCCSc1nc2ccccc2n1CCC(=O)O	-11	74*	-4	34	-7
Cc1cc(N2CCCC2)ccc1/C=C1/C(=O)N(C)C(=S)N1C	13	11	-4	16	-7
CCN(CCCNS(=O)(=O)c1ccc2c(c1)oc(=O)n2C)c1cccc(C)c1	0	12	1	-7	17*
Oc1ccc(Br)c(CN2CCN(c3ncc(Cc4ccccc4)cn3)CC2)c1	nt	nt	-4	nt	nt
COc1ccc(Cl)cc1C(=O)NCCN(C)C	1	8	0	-14	-3
Cc1ccc2nc3c(cc(C#N)c(=N)n3CCCN3CCOCC3)c(=O)n2c1	nt	nt	nt	nt	-12
COc1ccc(-c2csc(NC(=O)c3c(OC)cccc3OC)n2)cc1	-15	68*	-1	2	-22
COc1ccc(OC)c(-c2csc(NC(=O)Cn3[nH]c(=O)c4ccccc4c3=O)n2)c1	16	29	-4	2	17*
CC(OC(=O)CN1C(=O)NC2(CCCC2)C1=O)c1ccc(F)cc1 (stereo not drawn)	-10	10	-4	4	nt
COc1ccc(NC(=O)N(C)C[C@H]2OCCCC[C@H](C)Oc3ccc(NC(=O)Nc4cccc5ccccc45)cc3C(=O)N([C@@H](C)CO)C[C@H]2C)cc1	nt	nt	-1	nt	nt
Cc1ccc(S(=O)(=O)N2CCOC23CCN(S(=O)(=O)c2c(C)cc(C)cc2C)CC3)cc1	18	21	-1	-8	nt
CCc1noc(C)c1C(=O)Nc1nc(-c2ccc(NC(C)=O)cc2)cs1	-3	58*	-3	-1	nt
CCn1cc(C(=O)N2CCN(c3cccc(C)c3C)CC2)c(=O)c2ccc(C)nc21	-23	8	-1	-31	-14
O=C1OCC2=C1C(c1ccc(F)cc1)c1cc3c(cc1N2)OCCO3 (stereo not drawn)	nt	nt	-3	nt	19*
CC(=O)C1=C(C)N(CC(C)C)C(=S)NC1c1cccc(Cl)c1 (stereo not drawn)	nt	nt	-5	nt	nt
CN(C(=O)c1cccc(NC(=O)Cc2ccc(NC(=O)C3CCCN(C(=O)c4ccccc4)C3)cc2)c1)C1CC1 (stereo not drawn)	nt	nt	3	nt	nt
N=c1c(C(=O)NCc2ccco2)cc2c(=O)n3ccccc3nc2n1C1CCCC1	-6	54*	-8	-18	-14
C=C1[C@H](C)CN(S(=O)C(C)(C)C)[C@H]1CCO (stereo partly drawn)	nt	nt	-8	nt	nt
CCCCN(CCCC)CCCNC(=O)Cn1cc(C)c(=O)[nH]c1=O	nt	nt	-3	nt	nt
CCCCOc1ncnc2c1[nH]c1ccccc12	28	73*	-6	36	10
NC(=O)C1CCN(C(=O)COc2ccc(Nc3ccccc3)cc2)CC1	3	52*	-5	2	-2
Cc1cc(/C=C2\NC(=S)N(C)C2=O)ccc1N1CCCC1	53*	26	3	72*	-8
SMILES	CHO parental Ca	OX1R antag-1	GalR3 antagonist	OX1R antag-2	GPR7 antagonist
CCCCc1c(Cc2ccccc2)ncn1CCc1ccccc1OC	nt	nt	-7	nt	nt
CC[C@]12c3[nH]c4cc(-c5ccco5)ccc4c3CCN1C(=O)[C@@H](CC(=O)NCCC1=CCCCC1)C[C@@H]2C(=O)N1CCN(C(=O)c2ccco2)CC1	-21	43*	nt	45	nt
CC1CC2(C)Oc3ccccc3CC2C(C)C1CNCCCN(C)C (stereo not drawn)	6	3	-9	-13	44*
Cc1ccc(C(C)C)c(OCc2nn(CC(=O)c3ccc(Cl)cc3)c3[n+]2CCCCC3)c1	13	16	1	-10	38*
O=C(NC1CCCCC1)c1ccc([N+](=O)[O-])o1	7	39*	nt	-20	7
COC(=O)C1=C(C)N(C)C(=NCC2CC2)NC1c1ccccc1C(F)(F)F (stereo not drawn)	nt	nt	-6	nt	nt
COCCN1C(=O)CSCC1(C)C(=O)Nc1ccc2c(c1)OCCO2 (stereo not drawn)	nt	nt	-1	nt	nt
O=C(NC(=S)Nc1cccc([N+](=O)[O-])c1)C1CCCC1	6	34	2	3	20*
O=C(CSc1ccc([N+](=O)[O-])cc1)Nc1cccc(S(=O)(=O)Nc2ccccc2F)c1	46*	23	-4	32	13
COc1ccccc1C(=O)NCCn1cc(SCC(=O)Nc2cc(C)on2)c2ccccc21	-19	42*	-6	-3	4
CC1(C)C2CCC1(CS(=O)(=O)Nc1ccc(S(=O)(=O)N3CCCC3)cc1)C(=O)C2 (stereo not drawn)	6	16	-2	4	19*
O=C(N/N=C/c1cccc([N+](=O)[O-])c1)c1cccc2cc[nH]c12	10	20	0	11	5
CC(Oc1ccc(F)cc1)C(=O)Nc1cccc(S(=O)(=O)N(C)c2ccccc2)c1 (stereo not drawn)	nt	nt	-1	nt	nt
COc1ccc(OC)c(CC(NC(C)=O)C(=O)NC2CCN(c3cc(C)nc4ncnn34)CC2)c1 (stereo not drawn)	31*	-1	-1	-3	-6
C[C@@H]1CC[C@H](Cc2ccc(-n3cccc3)cc2)N1C(=O)OC(C)(C)C	nt	nt	4	nt	nt
O=C(NCc1ccc(F)cc1)Nc1nnc([C@H]2C[C@H](O)[C@@H](CO)O2)s1	nt	nt	-7	nt	nt
COc1cc(/C=C2\NC(=S)N(C)C2=O)ccc1O	-6	20	2	2	6
O=C(CCN1C(=O)c2ccc([N+](=O)[O-])cc2C1=O)Nc1cccc(O)c1	3	46*	-4	10	-10
CC(C)Oc1ccc(S(=O)(=O)N2CCOCC2)cc1NC(=O)CN1C(=O)NC2(CCCC2)C1=O	1	-5	-2	-9	-10
CN(C)/C=C/c1oc2ccc(O)cc2c1[N+](=O)[O-]	-8	52*	2	-7	-5
C/C(=N\NC(=O)c1ccc([N+](=O)[O-])cc1)c1cccc([N+](=O)[O-])c1	-11	64*	1	-9	-12
COc1ccc(-c2noc(C3CCCN(S(=O)(=O)c4cccc(Cl)c4C)C3)n2)cc1OC (stereo not drawn)	-30	45*	-3	4	6
COC(=O)[C@]12C[C@H](CC(=O)NCc3ccc(C)o3)C(=O)N(CCC3=CCCCC3)C1=C[C@H](COCc1ccccc1)O[C@@H]2C	nt	nt	-9	nt	nt
C=CCN1C[C@H](COC(=O)c2ccc(C)c(C)c2)Oc2cccc(F)c2S1(=O)=O	nt	nt	-9	nt	nt
COc1ccc(S(=O)(=O)N2CCN(c3c(C)cccc3C)CC2)cc1OC	45*	14	2	-34	-12
Cc1[nH]c2ccccc2c1/C=N/Nc1ccc([N+](=O)[O-])cc1	57*	17	-5	53*	1
